What was measured:
Type in all cases: functional
Conditions in all cases: route intraperitoneal
Mus musculus [1] = experiment: Analgesic activity in Swiss CD mouse assessed as elevation of response latency at 100 mg/kg, ip measured 2 hrs post treatment by tail flick method relative to control
Method in brief: (§1)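 Male mice, about 20 g, dosed ip in saline (solution or suspension). High-intensity heat was focused on the tail, and latency to a sudden tail flick was timed, with a 10-s cutoff. Tests ran at 0.5 and 2 h post-dose, with at least ten mice per dose. Percent control = mean latency ÷ mean control latency × 100; 200% was the lower bound of activity.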

Mus musculus [2] = experiment: Analgesic activity in Swiss CD mouse at 100 mg/kg, ip measured 0.5 hr post treatment by hot-plate method relative to control
Method in brief: (§2)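 Male mice, about 20 g, dosed ip in saline. Each mouse was dropped into a glass cylinder on an aluminium plate held at 57 °C. Latency to the first flick of a hind foot was timed at 0.5 and 2 h post-dose, with a 10-s cutoff. At least ten mice per dose. Percent control = mean latency ÷ mean control latency × 100; 200% was the lower bound of activity.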

Mus musculus [3] = experiment: Analgesic activity in Swiss CD mouse at 100 mg/kg, ip measured 2 hrs post treatment by hot-plate method relative to control; method in brief: as §2
Mus musculus [4] = experiment: Analgesic activity in Swiss CD mouse assessed as elevation of response latency at 100 mg/kg, ip measured 0.5 hr post treatment by tail flick method relative to control; method in brief: as §1

`COc1ccc(Cl)c2c1CCC(CN1CCN(c3ccc(Cl)cc3)CC1)=C2` was tested, and the Activity (Mus musculus [1]) was 159%, the Activity (Mus musculus [2]) was 202% and the Activity (Mus musculus [3]) was 160%. For the same compound, the Activity (Mus musculus [4]) was 184%.
In the case of `COc1ccc(Cl)c2c1CCC(CN1CCC(C(C)=O)(c3ccccc3)CC1)=C2.Cl`, the Activity (Mus musculus [1]) is reported as 122%, the Activity (Mus musculus [2]) is reported as 143% and the Activity (Mus musculus [3]) is reported as 124%. The Activity (Mus musculus [4]) was 134%.
In the case of `COc1cc2c(cc1OC)CCC(CN1CCCC1)=C2.Cl`, the Activity (Mus musculus [1]) is reported as 95%, the Activity (Mus musculus [2]) is reported as 173% and the Activity (Mus musculus [3]) is reported as 135%. It also gave an Activity (Mus musculus [4]) of 101%.
`COc1ccc(Cl)c2c1CCC(CN1CCN(S(N)(=O)=O)CC1)=C2.Cl` was tested, and the Activity (Mus musculus [1]) was 88%, the Activity (Mus musculus [2]) was 123% and the Activity (Mus musculus [3]) was 109%. It also gave an Activity (Mus musculus [4]) of 104%.
`COc1ccc(Cl)c2c1CCC(CN1CCCCC1)=C2.Cl` gave an Activity (Mus musculus [1]) of 167%, an Activity (Mus musculus [2]) of 155% and an Activity (Mus musculus [3]) of 127%. It also gave an Activity (Mus musculus [4]) of 212%.
`COc1ccc(N2CCN(CC3=Cc4c(Cl)ccc(OC)c4CC3)CC2)cc1` was tested, and the Activity (Mus musculus [1]) was 123%, the Activity (Mus musculus [2]) was 129% and the Activity (Mus musculus [3]) was 120%. For the same compound, the Activity (Mus musculus [4]) was 131%.
`C=CCN1CCN(CC2=Cc3c(Cl)ccc(OC)c3CC2)CC1.Cl` gave an Activity (Mus musculus [1]) of 137%, an Activity (Mus musculus [2]) of 164% and an Activity (Mus musculus [3]) of 127%. It also gave an Activity (Mus musculus [4]) of 159%.
`CCOC(=O)N1CCN(CC2=Cc3c(Cl)ccc(OC)c3CC2)CC1.Cl` was tested, and the Activity (Mus musculus [1]) was 199%, the Activity (Mus musculus [2]) was 274% and the Activity (Mus musculus [3]) was 233%. For the same compound, the Activity (Mus musculus [4]) was 223%.
`C=CCNCC1=Cc2c(Cl)ccc(OC)c2CC1.Cl` was tested, and the Activity (Mus musculus [1]) was 108%, the Activity (Mus musculus [2]) was 158% and the Activity (Mus musculus [3]) was 115%. It also gave an Activity (Mus musculus [4]) of 131%.
`COc1ccc(Cl)c2c1CCC(CN1CCC(C(=O)N3CCOCC3)CC1)=C2.Cl` gave an Activity (Mus musculus [1]) of 133%, an Activity (Mus musculus [2]) of 107% and an Activity (Mus musculus [3]) of 95%. The Activity (Mus musculus [4]) was 162%.
`COc1ccc(Cl)c2c1CCC(CN1CCC(O)(c3ccccc3)CC1)=C2.Cl` gave an Activity (Mus musculus [1]) of 158%, an Activity (Mus musculus [2]) of 249% and an Activity (Mus musculus [3]) of 175%. For the same compound, the Activity (Mus musculus [4]) was 196%.
`COc1ccc2c(c1)C=C(CN1CCCC1)CC2` gave an Activity (Mus musculus [1]) of 129%, an Activity (Mus musculus [2]) of 114% and an Activity (Mus musculus [3]) of 98%. The Activity (Mus musculus [4]) was 149%.
`COc1ccc(Cl)c2c1CCC(CN1CCN(CCO)CC1)=C2` showed an Activity (Mus musculus [1]) of 191%, an Activity (Mus musculus [2]) of 249% and an Activity (Mus musculus [3]) of 236%. For the same compound, the Activity (Mus musculus [4]) was 187%.
With `COc1ccc(Cl)c2c1CCC(CN1CCC(C(=O)N3CCCCC3)CC1)=C2.Cl.O` the Activity (Mus musculus [1]) was 149%, the Activity (Mus musculus [2]) was 170% and the Activity (Mus musculus [3]) was 124%. For the same compound, the Activity (Mus musculus [4]) was 235%.
For `COc1ccc2c(c1)CCC(CN1CCCC1)=C2.Cl`, the Activity (Mus musculus [1]) was 92%, the Activity (Mus musculus [2]) was 96% and the Activity (Mus musculus [3]) was 103%. For the same compound, the Activity (Mus musculus [4]) was 92%.
`COc1ccc(Cl)c2c1CCC(CN1CCN(C)CC1)=C2` showed an Activity (Mus musculus [1]) of 137%, an Activity (Mus musculus [2]) of 274% and an Activity (Mus musculus [3]) of 218%. For the same compound, the Activity (Mus musculus [4]) was 198%.
For `COc1ccc(Cl)c2c1CCC(CN1CCC(O)(c3ccc(Cl)cc3)CC1)=C2.O=S(=O)(O)O`, the Activity (Mus musculus [1]) was 123%, the Activity (Mus musculus [2]) was 177% and the Activity (Mus musculus [3]) was 102%. The Activity (Mus musculus [4]) was 162%.
In the case of `CCC(=O)OC1CCN(CC2=Cc3c(Cl)ccc(OC)c3CC2)CC1.Cl`, the Activity (Mus musculus [1]) is reported as 179%, the Activity (Mus musculus [2]) is reported as 95% and the Activity (Mus musculus [3]) is reported as 101%. It also gave an Activity (Mus musculus [4]) of 237%.
`CNC(=O)C1CCN(CC2=Cc3c(Cl)ccc(OC)c3CC2)CC1.Cl.O` showed an Activity (Mus musculus [1]) of 166%, an Activity (Mus musculus [2]) of 221% and an Activity (Mus musculus [3]) of 167%. The Activity (Mus musculus [4]) was 208%.
Compound `COc1ccc(Cl)c2c1CCC(CNCC1CC1)=C2.Cl` has an Activity (Mus musculus [1]) of 162%, an Activity (Mus musculus [2]) of 224% and an Activity (Mus musculus [3]) of 171%. For the same compound, the Activity (Mus musculus [4]) was 203%.
Work on `CCC(=O)O[C@](Cc1ccccc1)(c1ccccc1)[C@H](C)CN(C)C` [PROPOXYPHENE] yielded an Activity (Mus musculus [1]) of 146%, an Activity (Mus musculus [2]) of 139% and an Activity (Mus musculus [3]) of 138%. The Activity (Mus musculus [4]) was 169%.
Work on `COc1ccc(Cl)c2c1CCC(CN1CCN(c3cccc(C(F)(F)F)c3)CC1)=C2.O` yielded an Activity (Mus musculus [1]) of 118%, an Activity (Mus musculus [2]) of 167% and an Activity (Mus musculus [3]) of 149%. The Activity (Mus musculus [4]) was 119%.

Source: ChEMBL document CHEMBL3243935, “Analgesic and tranquilizing activity of 5,8-disubstituted 2-aminomethyl-3,4-dihydronaphthalenes” (J Med Chem, 1978)
